From PubChem
Rows were chosen to be rich in hits. Some 1.3% of all compounds tested hit in one or more screens of this group.
EphB4 ephrin blk: EphB4-ephrin-B2 interaction antagonists, primary screen, biochemical, TNYL-RAW peptide probe, fluorescence polarization; inhibition, % at 7 µM; EphB4 LBD / TNYL-RAW-Alexa532 peptide; AID 720, 2007; Ephrin type-B receptor 4 (Homo sapiens), P54760; 97,000 compounds, 0.15% hits;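 active = inhibition above the screen-wide mean inhibition plus 3 SD, cut at about 15% in these data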;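 note: 0% = DMSO wells and 100% = excess unlabeled TNYL-RAW peptide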
Target sequence (P54760 whole entry, looked up, the tested form may be a part): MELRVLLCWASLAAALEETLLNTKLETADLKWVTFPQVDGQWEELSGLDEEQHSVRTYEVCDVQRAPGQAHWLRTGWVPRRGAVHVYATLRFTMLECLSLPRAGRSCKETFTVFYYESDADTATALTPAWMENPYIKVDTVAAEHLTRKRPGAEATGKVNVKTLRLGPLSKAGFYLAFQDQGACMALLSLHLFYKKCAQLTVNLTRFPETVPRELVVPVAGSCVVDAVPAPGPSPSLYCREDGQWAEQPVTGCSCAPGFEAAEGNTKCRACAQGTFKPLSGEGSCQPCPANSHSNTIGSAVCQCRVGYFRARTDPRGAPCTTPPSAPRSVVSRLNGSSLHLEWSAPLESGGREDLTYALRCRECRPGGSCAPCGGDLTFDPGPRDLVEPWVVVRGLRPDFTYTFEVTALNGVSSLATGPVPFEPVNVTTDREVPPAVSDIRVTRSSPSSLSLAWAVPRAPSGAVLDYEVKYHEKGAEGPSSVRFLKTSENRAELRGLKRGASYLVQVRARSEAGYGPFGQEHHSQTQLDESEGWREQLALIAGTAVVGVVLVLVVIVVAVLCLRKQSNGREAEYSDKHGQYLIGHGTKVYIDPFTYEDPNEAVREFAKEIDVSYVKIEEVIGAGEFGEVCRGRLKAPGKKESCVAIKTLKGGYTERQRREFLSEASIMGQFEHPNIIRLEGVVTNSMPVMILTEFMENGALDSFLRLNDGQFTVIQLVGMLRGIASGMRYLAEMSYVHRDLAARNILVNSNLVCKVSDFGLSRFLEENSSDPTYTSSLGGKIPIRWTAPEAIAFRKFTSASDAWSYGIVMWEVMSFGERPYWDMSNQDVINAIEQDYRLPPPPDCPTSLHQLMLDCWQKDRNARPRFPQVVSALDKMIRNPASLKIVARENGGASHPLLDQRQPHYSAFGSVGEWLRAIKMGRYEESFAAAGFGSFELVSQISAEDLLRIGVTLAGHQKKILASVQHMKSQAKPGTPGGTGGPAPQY
Mac1 fbg inh: inhibitors of CD11b/CD18 adhesion to fibrinogen, primary screen, K562 cells, luminescence; inhibition, % at 10 µM; ATPlite luminescence; Mn2+ added to activate the integrin; 93,000 compounds, 0.54% hits; Integrin beta-2 (Homo sapiens) + Integrin alpha-M (Homo sapiens), P05107+P11215;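 active = primary inhibition of 50% or more at 10 µM, then 40% or more on retest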
Phagocytosis inh: inhibitors of macrophage phagocytosis, primary screen, imaging, J774A.1 cells, IgG beads; J774A.1 macrophage IgG-bead phagocytosis; inhibition, % at 5 µM; 110,000 compounds, 0.07% hits; AID 1029, 2008;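 active = inhibition above the mean of the plate negative controls plus 5 SD, cut at about 13% in these data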;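 note: phagocytic index as fraction of beads internalized from green versus red external bead signal; plate controls were DMSO negative control for no effect and cytochalasin-D positive control for full effect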
Smad3 inh: Smad3/FoxH1 peptide binding inhibitors, primary screen, biochemical, TR-FRET; Mothers against decapentaplegic homolog 3 (Homo sapiens), P84022; TR-FRET Smad3/Dy647-FoxH1 peptide binding, europium anti-His; inhibition, % at 25 µM; 88,000 compounds, 0.29% hits; AID 630, 2007;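 active = compounds that reduce the energy-transfer binding signal between the protein and its labelled peptide by more than half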;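 note: 0% = Smad3 plus labelled peptide maximal FRET and 100% = peptide-only background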
Rev-RRE block: HIV-1 Rev-RRE binding inhibitors, primary screen, biochemical, FRET, protein-RNA interaction; P05866; Rev peptide-RRE RNA binding; inhibition, % at 8 µM; 97,000 compounds, 0.79% hits; AID 704, 2007;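 active = inhibition above the screen-wide mean plus 3 SD, cut at about 35% in these data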;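 note: 0% = median DMSO wells and 100% = median Neomycin B control wells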
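Assay system: Labelled RRE RNA duplex and labelled Rev peptide | Times: 5 min preincubation and 15 min binding, 25 °C | Detection: FRET, ex 480 nm, em 540 and 671 nm | Evaluation: % inhibition of FRET ratio versus controls | Benchmarks: DMSO wells as 0% and neomycin B wells as 100% inhibition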
CD11b adhes enh: enhancers of CD11b/CD18 adhesion to fibrinogen, primary screen, K562 cells, luminescence | ATPlite luminescence | activation, % at 10 µM | 93,000 compounds, 0.07% hits | AID 1499, 2009;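 active = 10 µM primary screen giving 50% or more activity, confirmed by 40% or more on retest at that dose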
* = called active by the depositor; . = no result given; [ ] = dose if it differs, or a comment.

SMILES	EphB4 ephrin blk	Mac1 fbg inh	Phagocytosis inh	Smad3 inh	Rev-RRE block	CD11b adhes enh
O=C(O)CCCCn1cnc2c(=S)nc[nH]c21	.	.	.	51.6*	.	.
O=C(O)CCn1cnc2c(=S)nc[nH]c21	.	.	.	52.6*	.	.
O=C1C(Cl)=C(Nc2ccc(S(=O)(=O)Nc3ccccn3)cc2)C(=O)c2ccccc21	.	.	.	99.3*	.	.
CCOc1ccc(C(=O)Nc2nnn(CC)n2)cc1	-4.1	12.1	0.1	0.2	-0.6	-3.0
COc1ccc(C(=O)CSc2nc3nc(C)cc(C)c3c(=O)[nH]2)cc1OC	1.1	.	.	-6.8	8.8	.
CCCCOCCCNc1ncnc2c1[nH]c1ccccc12	-11.3	100.3*	-1.1	-10.2	8.9	-5.8
N#C/C(=C/c1ccc(N2CCCCCC2)o1)c1cccc(F)c1	-1.0	21.5	-1.0	11.9	104.7*[fluorescence artefact?]	5.5
Nc1ncnc2c1ncn2CCCCC(=O)O	.	.	.	15.8	.	.
CCCc1cc(=O)[nH]c(/N=C(/NC(=O)C(C)N2C(=O)c3ccccc3C2=O)Nc2ccccc2)n1 (centres undefined)	-0.1	26.4	-1.7	52.6*	-0.5	15.7
NCCOC[C@H](N)C(=O)O	.	.	.	3.3	.	.
CCN=C(N)CSS(=O)(=O)O	.	.	.	4.7	.	.
COc1ccc([C@H]2[C@H](C(=O)C(C)(C)C)N3N=Cc4ccccc4C3[C@]23N=C(c2ccccc2)OC3=O)cc1OC (some centres undefined)	-1.0	-3.3	2.1	-0.9	-1.9	90.6*
CCN(CC)c1ccc(C=C2C(=O)OC3(CCCC3)OC2=O)cc1	.	32.0	-3.6	.	.	2.9
O=S(=O)(N/N=C/c1ccc(OC2CSC2)cc1)c1ccccc1	.	-12.4	-2.5	.	.	11.2
CC1(C)CC(=O)c2cnc(N3CCc4ccccc4C3)nc2C1	5.2	-4.1	-0.2	-2.3	7.2	0.2
CC(=O)[C@@H]1[C@@H]2C(=O)N(Cc3ccccc3)C(=O)[C@@H]2C2c3ccccc3C=CN21 (some centres undefined)	-6.9	-19.2	5.0	14.1	64.2*	-2.7
CN1C(=O)c2cccc(NCCCN3C(=O)c4ccccc4C3=O)c2C1=O	1.8	-5.5	-1.9	-2.1	57.8*	-1.5
O=S(=O)(Nc1nc2ccccc2nc1N1CCN(c2ccccn2)CC1)c1ccc(Cl)cc1	3.5	102.2*	-1.2	.	36.5*	-12.9
Cn1c(=O)oc2cc(S(=O)(=O)Nc3ccc4c(c3)OCCO4)ccc21	3.6	14.9	0.0	6.0	38.3*	-0.8
C[C@@]1(C(=O)O)CCC[C@@H]1C(=O)O	.	.	.	14.7	.	.
O=[N+]([O-])c1cccc(/C=N/NC2=CS(=O)(=O)C=C2)c1	.	.	.	6.2	.	.
O=C(O)CC[C@]1(C(=O)O)CCC(=O)c2ccccc21	.	.	.	-22.9	.	.
O=C1CCC(c2ccccc2)=NN1c1nc2ccccc2s1	.	.	.	18.3	.	.
O=C(O)[C@H]1CCCC[C@@H]1c1c2ccc(=O)c(O)c-2oc2c(O)c(O)ccc12	.	.	.	101.2*	.	.
Cc1cccc(CSc2nc3c(c(-c4cccs4)c2C#N)CN(C)CC3)c1	.	.	-0.4	.	.	.
SMILES	EphB4 ephrin blk	Mac1 fbg inh	Phagocytosis inh	Smad3 inh	Rev-RRE block	CD11b adhes enh
Oc1ccccc1-c1nc(N2CCCC2)c2ccccc2n1	-0.1	2.3	0.2	54.9*[fluorescence artefact?]	1.4	-2.2
COc1ccc(C(CC(=O)O)NS(=O)(=O)c2ccc(C)cc2)cc1 (centres undefined)	-13.3	51.3*	-0.7	2.0	1.2	0.2
CCCOC(=O)Nc1nc2ccccc2o1	11.7	-4.0	-1.0	0.7	38.2*	-1.5
N#CC(CC(=O)O)=C(c1ccccc1)c1ccccc1	.	.	.	-3.7	.	.
Cc1ccc(S(=O)(=O)N2CCCC(c3nc(-c4ccc(C)o4)no3)C2)cc1 (centres undefined)	1.1	1.6	-1.7	-11.1	16.4	-2.2
O=C(O)c1c[nH]c2c(C(F)(F)F)cccc2c1=O	-1.3	-2.6	-1.9	13.1	7.0	-2.8
CCOC(=O)CC(=O)CSc1nc2ccc(C)cc2cc1C#N	11.3	-9.3	-0.6	8.0	94.5*[fluorescence artefact?]	-5.2
